“Also recorded” adds a separate entry of the source.
Experiments:
[1] = tested on: 5-helix
[2] = tested on: core^SP; assay: SEC titration of C34-AL647 into core^SP; assay type: binding, HIV-1
[3] = tested on: core^SP; assay: SEC-MALS and SEC displacement of C38 / C38-AL647 from core^SP; assay type: binding, HIV-1; conditions: 5-fold molar excess C34, SEC–MALS, confirmed with core^SP-AL647
[4] = tested on: core^S; assay: ITC with core^S; assay type: binding, HIV-1; conditions: C34 0.05–0.1 mM into 5–10 μM core^S, 10 mM Tris-HCl pH 7.6, 150 mM NaCl, 25 °C, iTC200
[5] = tested on: core^S; assay: SEC titration of C34-AL647 into core^S; assay type: binding, HIV-1; conditions: fits of 280 and 609+650 nm peak areas
[6] = tested on: 5-helix; conditions: 5-fold molar excess C34, 200 μg 5-helix, 10 mM Tris-HCl pH 7.6, 150 mM NaCl
[7] = tested on: core^S; assay: SEC-MALS binding stoichiometry with core^S; set-up: species or system HIV-1
[8] = tested on: core^S; assay: Circular dichroism of core^S with and without C34; set-up: species or system HIV-1
[9] = tested on: core^S; assay: Native-PAGE band shift with core^S; assay type: binding, HIV-1; conditions: 10 μM core^S, 30 min, room temperature, 20% homogeneous gel
[10] = tested on: N-Cys core^S; assay: DEER EPR of N-Cys core^S with and without C34; set-up: species or system HIV-1; conditions: 50 μM subunits, 1.2-fold molar excess C34, Q-band, 50 K
[11] = tested on: core^SP; assay: Circular dichroism of core^SP with and without C34; set-up: species or system HIV-1; conditions: core^SP 2.5 μM trimer, 5-fold excess C34, buffer A pH 7.6, 20 °C
Method in brief: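 CoreSP (N-HR and C-HR peptides counted as one unit) is used at 2.5 μM trimer, alone or with a 5-fold molar excess of C34, in 10 mM Tris-HCl pH 7.6 with 150 mM NaCl. Spectra are recorded at 20 °C in a 0.1 cm path-length flat cell. α-Helical content is estimated by CDNN.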

[12] = tested on: 6-helix; assay: SEC-MALS binding stoichiometry with 6-helix; set-up: species or system HIV-1; conditions: 5-fold molar excess C34, 200 μg 6-helix, 10 mM Tris-HCl pH 7.6, 150 mM NaCl
[13] = tested on: HIV-1 fusion; conditions: ref [17] Markosyan et al.; cited from earlier work
[14] = molecular target: single-chain six-helix bundle (6-helix) (HIV-1) (UniProt P04578); assay: SEC-MALS
[15] = molecular target: single-chain five-helix bundle (5-helix) (HIV-1) (UniProt P04578); assay: SEC-MALS
[16] = molecular target: the molecule itself; assay: composition gradient–MALS

## Ac-C-HR^628–661-NH2 [C34]
[1]; native-PAGE, room temperature
  binding to 5-helix by native-PAGE: binding of C34 is clearly evident
[1]; positive control
  stoichiometry of binding to 5-helix by native-PAGE: 1:1 stoichiometry of binding
[2]; core^SP, value in discussion
  equilibrium constant for the exchange reaction of C34 with C38: 0.9
[2]; fits of 609+650 nm peak areas
  cooperativity of exchange with core^SP: no evidence of any cooperativity
[3]
  displacement of C38 from core^SP: binding of C34 to core^SP is accompanied by displacement of C38
[4]
  heat signature in ITC with core^S: did not yield a heat signature
[5]
  cooperativity of binding to core^S: no evidence of any cooperativity
[6]
  binding to 5-helix (stoichiometry): binds with a 1:1 stoichiometry
[7]; 5-fold molar excess C34, 10 mM Tris-HCl pH 7.6, 150 mM NaCl
  binding stoichiometry with core^S: one core^S trimer to two C34 peptides with no dissociation of the core^S trimer; also recorded: binding of two C34 molecules to one core^S trimer
[7]; SEC–MALS and band-shift assays
  evidence for a 1:3 core^S–(C34)3 complex: no evidence of the existence of a 1:3 core^S–(C34)3 complex
[8]; core^S 7 μM trimer, 5-fold molar excess C34, buffer A pH 7.6, 20 °C
  increase in helicity of core^S on C34 binding: ~ 18%
[8]; two C34 bound, two C28 C-HR displaced, 5-fold molar excess C34
  additional residues in helical conformation of core^S trimer: 30 residues
[9]
  binding to core^S by native-PAGE: even at 3:1 and 3:2 core^S:C34 ratios (Figure 4C) a significant amount of complex comprising two C34 molecules bound to one core^S trimer is formed; also recorded: binding of C34 is clearly evident
[10]
  effect of C34 on DEER dipolar evolution data / P(r) of N-Cys core^S: negligible effect
[11]
  change in helicity of core^SP on C34 binding: no change in helicity
[12]
  binding to 6-helix (stoichiometry): weak binding of C34 as a 1:1 complex
[13]
  time window of fusion inhibitory activity: can extend from the point at which the prehairpin intermediate of gp41 becomes accessible through the formation of late prebundle intermediates and labile pore formation, but not after irreversible formation of the six-helix bundle

## C34 peptide (chemically synthesized, Ac-C-HR^628–661-NH2) (from UniProt P04578 628-661)
[14]
  stoichiometry N (C34 per 6-helix): 1
[15]
  stoichiometry N (C34 per 5-helix): 1

B1: core^S (N34^546–579-(L6)-C28^628–655), homotrimeric six-helix bundle of gp41 (domain or fragment)
chain: SGIVQQQNNLLRAIEAQQHLLQLTVWGIKQLQARSGGRGGWMEWDREINNYTSLIHSLIEESQNQQEK
[16]
  Kd: < 0.25 µM

From article PMC5576721 (Biochemistry, 2015)
